According to ChEMBL document CHEMBL1782009, “Synthesis and characterization of new types of halogenated and alkylated imidazolidineiminothiones and a comparative study of their antitumor, antibacterial, and antifungal activities” (Eur J Med Chem, 2011):
In brackets after ≈: the same amount, converted by molar mass.

Tests used:
Bacillus subtilis = assay: Antibacterial activity against Bacillus subtilis NCTC 1040 at 5 mg/ml after 24 hrs by agar disc diffusion method; format: functional; conditions: NCTC 1040, 24 h, read-out: DIZ
Summary of the method: (§1)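 Agar well-diffusion using 1 cm wells, each loaded with 100 of compound solution (5 mg/mL in DMF). Bacteria were maintained on nutrient agar and plated as a standard suspension. Plates were incubated 24 h at 35 °C, and inhibition zone diameters were measured.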

Candida albicans = assay: Antifungal activity against Candida albicans IMRU 3669 at 5 mg/ml by agar disc diffusion method; format: functional; conditions: read-out: DIZ
Micrococcus luteus = assay: Antibacterial activity against Sarcina lutea ATCC 934 at 5 mg/ml after 24 hrs by agar disc diffusion method; format: functional; conditions: ATCC 934, 24 h, read-out: DIZ; summary of the method: as §1
[1] = Antitumor activity against mouse EAC cells assessed as inhibition of cell viability at 100 ug/ml by Trypan blue assay; format: functional; conditions: Ehrlich
Summary of the method: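 EAC cells were taken by needle aspiration of ascitic fluid from preinoculated mice and diluted 1:10 in saline. Then 0.1 mL of cell suspension, 0.8 mL RPMI 1640 and 0.1 mL compound were incubated 2 h at 37 °C. Dead cells were counted by trypan blue exclusion, and % non-viable = non-viable/total cells × 100.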

Escherichia coli = assay: Antibacterial activity against Escherichia coli NCTC 10416 at 5 mg/ml after 24 hrs by agar disc diffusion method; format: functional; conditions: NCTC 10416, 24 h, read-out: DIZ; summary of the method: as §1
Staphylococcus aureus = assay: Antibacterial activity against Staphylococcus aureus NCTC 7447 at 5 mg/ml after 24 hrs by agar disc diffusion method; format: functional; conditions: NCTC 7447, 24 h, read-out: DIZ; summary of the method: as §1
Aspergillus flavus = assay: Antifungal activity against Aspergillus flavus at 5 mg/ml by agar disc diffusion method; format: functional; conditions: read-out: DIZ
MCF7 [2] = assay: Cytotoxicity against human MCF7 cells assessed as surviving fraction at 50 ug/ml after 48 hrs by SRB assay relative to control; format: functional
Summary of the method: (§2)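 SRB assay per Skehan: compounds at 5.0, 12.5, 25 and 50 were added to cell monolayers in triplicate wells per dose for 48 h at 37 °C, 5% CO2. Cells were then fixed and stained with SRB, excess stain was removed with acetic acid, and bound dye was recovered in Tris EDTA. Surviving fraction was plotted against concentration, and IC50 was read from the dose–response curves.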

HepG2 [3] = assay: Cytotoxicity against human HepG2 cells assessed as surviving fraction at 25 ug/ml after 48 hrs by SRB assay relative to control; format: functional; summary of the method: as §2
HeLa [4] = assay: Cytotoxicity against human HeLa cells assessed as surviving fraction at 25 ug/ml after 48 hrs by SRB assay relative to control; format: functional; summary of the method: as §2
HCT-116 [5] = assay: Cytotoxicity against human HCT116 cells assessed as surviving fraction at 50 ug/ml after 48 hrs by SRB assay relative to control; format: functional; summary of the method: as §2
HeLa [6] = assay: Cytotoxicity against human HeLa cells assessed as surviving fraction at 12.5 ug/ml after 48 hrs by SRB assay relative to control; format: functional; summary of the method: as §2
MCF7 [7] = assay: Cytotoxicity against human MCF7 cells assessed as surviving fraction at 25 ug/ml after 48 hrs by SRB assay relative to control; format: functional; summary of the method: as §2
HeLa [8] = assay: Cytotoxicity against human HeLa cells assessed as surviving fraction at 50 ug/ml after 48 hrs by SRB assay relative to control; format: functional; summary of the method: as §2
HepG2 [9] = assay: Cytotoxicity against human HepG2 cells assessed as surviving fraction at 5 ug/ml after 48 hrs by SRB assay relative to control; format: functional; summary of the method: as §2
HEp-2 [10] = assay: Cytotoxicity against human Hep2 cells assessed as surviving fraction at 50 ug/ml after 48 hrs by SRB assay relative to control; format: functional; summary of the method: as §2
HeLa [11] = assay: Cytotoxicity against human HeLa cells assessed as surviving fraction at 5 ug/ml after 48 hrs by SRB assay relative to control; format: functional; summary of the method: as §2
HepG2 [12] = assay: Cytotoxicity against human HepG2 cells after 48 hrs by SRB assay; format: functional, cell-based; conditions: HepG2, 48 h; summary of the method: as §2
MCF7 [13] = assay: Cytotoxicity against human MCF7 cells assessed as surviving fraction at 12.5 ug/ml after 48 hrs by SRB assay relative to control; format: functional; summary of the method: as §2
HEp-2 [14] = assay: Cytotoxicity against human Hep2 cells after 48 hrs by SRB assay; format: functional, cell-based; conditions: HEp-2, 48 h; summary of the method: as §2
HeLa [15] = assay: Cytotoxicity against human HeLa cells after 48 hrs by SRB assay; format: functional, cell-based; summary of the method: as §2
HCT-116 [16] = assay: Cytotoxicity against human HCT116 cells assessed as surviving fraction at 5 ug/ml after 48 hrs by SRB assay relative to control; format: functional; summary of the method: as §2
HepG2 [17] = assay: Cytotoxicity against human HepG2 cells assessed as surviving fraction at 50 ug/ml after 48 hrs by SRB assay relative to control; format: functional; summary of the method: as §2
MCF7 [18] = assay: Cytotoxicity against human MCF7 cells after 48 hrs by SRB assay; format: functional, cell-based; conditions: MCF7, 48 h; summary of the method: as §2
HepG2 [19] = assay: Cytotoxicity against human HepG2 cells assessed as surviving fraction at 12.5 ug/ml after 48 hrs by SRB assay relative to control; format: functional; summary of the method: as §2
HEp-2 [20] = assay: Cytotoxicity against human Hep2 cells assessed as surviving fraction at 12.5 ug/ml after 48 hrs by SRB assay relative to control; format: functional; summary of the method: as §2
HCT-116 [21] = assay: Cytotoxicity against human HCT116 cells after 48 hrs by SRB assay; format: functional, cell-based; conditions: HCT-116, 48 h; summary of the method: as §2
HCT-116 [22] = assay: Cytotoxicity against human HCT116 cells assessed as surviving fraction at 12.5 ug/ml after 48 hrs by SRB assay relative to control; format: functional; summary of the method: as §2
MCF7 [23] = assay: Cytotoxicity against human MCF7 cells assessed as surviving fraction at 5 ug/ml after 48 hrs by SRB assay relative to control; format: functional; summary of the method: as §2
HCT-116 [24] = assay: Cytotoxicity against human HCT116 cells assessed as surviving fraction at 25 ug/ml after 48 hrs by SRB assay relative to control; format: functional; summary of the method: as §2
HEp-2 [25] = assay: Cytotoxicity against human Hep2 cells assessed as surviving fraction at 5 ug/ml after 48 hrs by SRB assay relative to control; format: functional; summary of the method: as §2
HEp-2 [26] = assay: Cytotoxicity against human Hep2 cells assessed as surviving fraction at 25 ug/ml after 48 hrs by SRB assay relative to control; format: functional; summary of the method: as §2

Cc1ccc(N2C(=N)C(=S)N(c3ccccc3)C2=O)cc1
zone of inhibition at 5000 µg/mL (Bacillus subtilis): 21 mm | zone of inhibition at 5000 µg/mL (Candida albicans): 22 mm | zone of inhibition at 5000 µg/mL (Micrococcus luteus): 18 mm | inhibition at 100 µg/mL [1]: 10% | zone of inhibition at 5000 µg/mL (Escherichia coli): 20 mm | zone of inhibition at 5000 µg/mL (Staphylococcus aureus): 21.5 mm | zone of inhibition at 5000 µg/mL (Aspergillus flavus): 15 mm

CSc1ccc(N2C(=N)C(=S)N(c3ccccc3)C2=O)cc1
zone of inhibition at 5000 µg/mL (Bacillus subtilis): 23.5 mm | zone of inhibition at 5000 µg/mL (Candida albicans): 24 mm | zone of inhibition at 5000 µg/mL (Micrococcus luteus): 25 mm | inhibition at 100 µg/mL [1]: 1% | zone of inhibition at 5000 µg/mL (Escherichia coli): 25.5 mm | zone of inhibition at 5000 µg/mL (Staphylococcus aureus): 24 mm | zone of inhibition at 5000 µg/mL (Aspergillus flavus): 18 mm

COc1ccc(N2C(=N)C(=S)N(c3ccccc3)C2=O)cc1
zone of inhibition at 5000 µg/mL (Bacillus subtilis): 19 mm | zone of inhibition at 5000 µg/mL (Candida albicans): 21 mm | zone of inhibition at 5000 µg/mL (Micrococcus luteus): 25 mm | inhibition at 100 µg/mL [1]: 50% | zone of inhibition at 5000 µg/mL (Escherichia coli): 25 mm | zone of inhibition at 5000 µg/mL (Staphylococcus aureus): 18 mm | zone of inhibition at 5000 µg/mL (Aspergillus flavus): 18 mm

CSc1ccc(N2C(=N)C(=S)N(c3ccc(Cl)cc3)C2=O)cc1
zone of inhibition at 5000 µg/mL (Bacillus subtilis): 16.5 mm | zone of inhibition at 5000 µg/mL (Candida albicans): 16.5 mm | zone of inhibition at 5000 µg/mL (Micrococcus luteus): 15 mm | inhibition at 100 µg/mL [1]: 20% | zone of inhibition at 5000 µg/mL (Escherichia coli): 15.5 mm | zone of inhibition at 5000 µg/mL (Staphylococcus aureus): 16 mm | zone of inhibition at 5000 µg/mL (Aspergillus flavus): 15 mm

COc1ccc(N2C(=N)C(=S)N(c3ccc(Cl)cc3)C2=O)cc1
zone of inhibition at 5000 µg/mL (Bacillus subtilis): 20 mm | zone of inhibition at 5000 µg/mL (Candida albicans): 22 mm | zone of inhibition at 5000 µg/mL (Micrococcus luteus): 22 mm | inhibition at 100 µg/mL [1]: 0.5% | zone of inhibition at 5000 µg/mL (Escherichia coli): 23.5 mm | zone of inhibition at 5000 µg/mL (Staphylococcus aureus): 19.5 mm | zone of inhibition at 5000 µg/mL (Aspergillus flavus): 17.5 mm

Cc1ccc(N2C(=N)C(=S)N(c3ccc(Cl)cc3)C2=O)cc1
zone of inhibition at 5000 µg/mL (Bacillus subtilis): 16 mm | zone of inhibition at 5000 µg/mL (Candida albicans): 12 mm | zone of inhibition at 5000 µg/mL (Micrococcus luteus): 21 mm | inhibition at 100 µg/mL [1]: 10% | zone of inhibition at 5000 µg/mL (Escherichia coli): 17 mm | zone of inhibition at 5000 µg/mL (Staphylococcus aureus): 12 mm | zone of inhibition at 5000 µg/mL (Aspergillus flavus): 14 mm

N=C1C(=S)N(c2ccc(Cl)cc2)C(=O)N1Cc1ccccc1
zone of inhibition at 5000 µg/mL (Bacillus subtilis): 21 mm | Activity (MCF7 [2]): 0.2 | Activity (HepG2 [3]): 0.21 | Activity (HeLa [4]): 0.29 | Activity (HCT-116 [5]): 0.28 | Activity (HeLa [6]): 0.18 | Activity (MCF7 [7]): 0.16 | Activity (HeLa [8]): 0.33 | Activity (HepG2 [9]): 0.45 | Activity (HEp-2 [10]): 0.28 | Activity (HeLa [11]): 0.44 | IC50 (HepG2 [12]): 4.34 µg/mL (≈ 13.2 µM) | Activity (MCF7 [13]): 0.12 | IC50 (HEp-2 [14]): 3.28 µg/mL (≈ 9.95 µM) | IC50 (HeLa [15]): 9.68 µg/mL (≈ 29.4 µM) | Activity (HCT-116 [16]): 0.24 | Activity (HepG2 [17]): 0.3 | zone of inhibition at 5000 µg/mL (Candida albicans): 22 mm | zone of inhibition at 5000 µg/mL (Micrococcus luteus): 20 mm | IC50 (MCF7 [18]): 4.65 µg/mL (≈ 14.1 µM) | Activity (HepG2 [19]): 0.22 | Activity (HEp-2 [20]): 0.22 | IC50 (HCT-116 [21]): 4.19 µg/mL (≈ 12.7 µM) | inhibition at 100 µg/mL [1]: 80% | zone of inhibition at 5000 µg/mL (Escherichia coli): 22 mm | Activity (HCT-116 [22]): 0.22 | Activity (MCF7 [23]): 0.49 | Activity (HCT-116 [24]): 0.16 | zone of inhibition at 5000 µg/mL (Staphylococcus aureus): 21 mm | Activity (HEp-2 [25]): 0.24 | zone of inhibition at 5000 µg/mL (Aspergillus flavus): 18 mm | Activity (HEp-2 [26]): 0.16

CSc1ccc(N2C(=N)C(=S)N(c3ccc(Br)cc3)C2=O)cc1
zone of inhibition at 5000 µg/mL (Bacillus subtilis): 19.5 mm | zone of inhibition at 5000 µg/mL (Candida albicans): 16 mm | zone of inhibition at 5000 µg/mL (Micrococcus luteus): 15 mm | inhibition at 100 µg/mL [1]: 40% | zone of inhibition at 5000 µg/mL (Escherichia coli): 15.5 mm | zone of inhibition at 5000 µg/mL (Staphylococcus aureus): 19 mm | zone of inhibition at 5000 µg/mL (Aspergillus flavus): 15 mm
